Reference: ChEMBL document CHEMBL1629540 (J Med Chem, 2010)

What was measured:
Glutamate receptor 2 [1] = target: T1, Glutamate receptor 2 (Rattus norvegicus, UniProt P19491); experiment: Agonist activity at rat recombinant GluA2(Q)i expressed in Xenopus laevis oocytes by two-electrode voltage clamp assay; assay type: functional, cell-based, Oocyte
In short: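 Homomeric rat GluA2(Q) flip receptors expressed in Xenopus laevis oocytes and recorded by two-electrode voltage clamp. Agonist-evoked currents were normalised to the maximum response in each oocyte. EC50 was obtained by fitting the concentration-response data to a logistic equation giving Imax and the Hill coefficient.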

Glutamate receptor 3 [2] = target: T2, Glutamate receptor 3 (Rattus norvegicus, UniProt P19492); experiment: Displacement of [3H[AMPA from rat recombinant GluA3o expressed in […] cells; assay type: cell-based
In short: (§1)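 Competition binding to membranes from Sf9 cells infected with recombinant baculovirus encoding rat flop GluA subunits. Radioligand 2-5 nM (RS)-[3H]AMPA, 12-16 ligand concentrations. At least three experiments, each in triplicate, reported as Ki mean ± SEM.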

[3] = target: Glutamate receptor ionotropic, kainate 2 (Rattus norvegicus, UniProt P42260); experiment: Displacement of [3H[SYM2081 from rat recombinant GluK2(VCR)a expressed in […] cells; assay type: cell-based
In short: (§2)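 Competition binding to membranes from Sf9 cells infected with recombinant baculovirus encoding rat GluK subunits. Radioligand 1-5 nM [3H]SYM2081 (47.9 Ci/mmol), 12-16 ligand concentrations. At least three experiments, each in triplicate, reported as Ki mean ± SEM.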

Glutamate receptor 1 [4] = target: T3, Glutamate receptor 1 (Rattus norvegicus, UniProt P19490); experiment: Displacement of [3H[AMPA from rat recombinant GluA1o expressed in […] cells; assay type: cell-based; in short: as §1
[5] = target: Glutamate receptor ionotropic, kainate 1 (Rattus norvegicus, UniProt P22756); experiment: Displacement of [3H[SYM2081 from rat recombinant GluK1(Q)1b expressed in […] cells; assay type: cell-based
[6] = Displacement of [3H]AMPA from AMPA receptor in rat brain membrane; assay type: cell membranes
In short: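 Rat cortical synaptosomal membranes, competition with 5 nM [3H]AMPA (55.5 Ci/mmol). IC50 given as the antilog of the mean log value from three individual experiments.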

[7] = Displacement of [3H]KA from kainate receptor in rat brain membrane; assay type: cell membranes
In short: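 Rat cortical synaptosomal membranes, competition with 5 nM [3H]KA (58.0 Ci/mmol). IC50 given as the antilog of the mean log value from three individual experiments.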

Glutamate receptor 4 [8] = target: T4, Glutamate receptor 4 (Rattus norvegicus, UniProt P19493); experiment: Displacement of [3H[AMPA from rat recombinant GluA4o expressed in […] cells; assay type: cell-based; in short: as §1
Glutamate NMDA receptor = experiment: Displacement of [3H]CGP39653 from NMDA receptor in rat brain membrane; assay type: cell membranes
[9] = target: Glutamate receptor ionotropic, kainate 3 (Rattus norvegicus, UniProt P42264); experiment: Displacement of [3H[SYM2081 from rat recombinant GluK3a expressed in […] cells; assay type: cell-based; in short: as §2
Glutamate receptor 4 [10] = target: T4, Glutamate receptor 4; experiment: Agonist activity at rat recombinant GluA4i expressed in Xenopus laevis oocytes by two-electrode voltage clamp assay; assay type: functional, cell-based, Oocyte
In short: (§3)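 Rat homomeric flip-isoform GluA subunits expressed in Xenopus laevis oocytes, measured by two-electrode voltage clamp. Highest concentration tested 3 mM. Responses normalized to the maximum response in each oocyte. Three to five experiments per receptor, each in duplicate. EC50 obtained by fitting I = Imax/(1 + (10^logEC50/10^log[A])^nH), giving Imax and Hill coefficient.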

Glutamate receptor 1 [11] = target: T3, Glutamate receptor 1; experiment: Agonist activity at rat recombinant GluA1i expressed in Xenopus laevis oocytes by two-electrode voltage clamp assay; assay type: functional, cell-based, Oocyte; in short: as §3
Glutamate receptor 2 [12] = target: Glutamate receptor 2 (Homo sapiens, UniProt P42262); experiment: Displacement of [3H]AMPA from GluA2-S1S2 receptor
Glutamate receptor 3 [13] = target: T2, Glutamate receptor 3; experiment: Agonist activity at rat recombinant GluA3i expressed in Xenopus laevis oocytes by two-electrode voltage clamp assay; assay type: functional, cell-based, Oocyte; in short: as §3
Glutamate receptor 2 [14] = target: T1, Glutamate receptor 2; experiment: Displacement of [3H[AMPA from rat recombinant GluA2(R)o expressed in […] cells; assay type: cell-based

T3 sequence (P19490 whole entry): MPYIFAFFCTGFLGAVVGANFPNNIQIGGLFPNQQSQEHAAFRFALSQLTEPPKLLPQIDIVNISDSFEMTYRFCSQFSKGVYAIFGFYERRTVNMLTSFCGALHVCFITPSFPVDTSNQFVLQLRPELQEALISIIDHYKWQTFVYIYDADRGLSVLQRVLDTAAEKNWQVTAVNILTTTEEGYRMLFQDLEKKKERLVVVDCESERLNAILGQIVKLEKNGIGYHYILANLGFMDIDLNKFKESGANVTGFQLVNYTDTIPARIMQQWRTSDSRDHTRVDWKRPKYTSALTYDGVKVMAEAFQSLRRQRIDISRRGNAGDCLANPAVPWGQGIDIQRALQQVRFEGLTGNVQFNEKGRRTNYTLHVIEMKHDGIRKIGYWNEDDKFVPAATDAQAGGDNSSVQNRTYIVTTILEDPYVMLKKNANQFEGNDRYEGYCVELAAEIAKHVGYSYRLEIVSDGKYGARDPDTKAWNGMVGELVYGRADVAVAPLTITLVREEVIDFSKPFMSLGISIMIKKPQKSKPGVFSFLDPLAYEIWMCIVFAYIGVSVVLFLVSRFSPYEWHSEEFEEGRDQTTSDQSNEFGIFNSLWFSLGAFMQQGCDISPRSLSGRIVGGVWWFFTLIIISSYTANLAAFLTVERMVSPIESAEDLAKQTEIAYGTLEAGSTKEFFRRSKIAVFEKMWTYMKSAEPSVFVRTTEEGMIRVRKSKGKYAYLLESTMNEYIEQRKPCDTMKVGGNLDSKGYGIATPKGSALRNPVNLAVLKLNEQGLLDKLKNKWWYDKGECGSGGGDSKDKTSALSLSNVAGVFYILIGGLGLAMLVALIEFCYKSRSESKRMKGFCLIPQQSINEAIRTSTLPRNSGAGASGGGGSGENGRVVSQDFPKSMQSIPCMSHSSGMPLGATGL
T1 sequence (P19491 whole entry): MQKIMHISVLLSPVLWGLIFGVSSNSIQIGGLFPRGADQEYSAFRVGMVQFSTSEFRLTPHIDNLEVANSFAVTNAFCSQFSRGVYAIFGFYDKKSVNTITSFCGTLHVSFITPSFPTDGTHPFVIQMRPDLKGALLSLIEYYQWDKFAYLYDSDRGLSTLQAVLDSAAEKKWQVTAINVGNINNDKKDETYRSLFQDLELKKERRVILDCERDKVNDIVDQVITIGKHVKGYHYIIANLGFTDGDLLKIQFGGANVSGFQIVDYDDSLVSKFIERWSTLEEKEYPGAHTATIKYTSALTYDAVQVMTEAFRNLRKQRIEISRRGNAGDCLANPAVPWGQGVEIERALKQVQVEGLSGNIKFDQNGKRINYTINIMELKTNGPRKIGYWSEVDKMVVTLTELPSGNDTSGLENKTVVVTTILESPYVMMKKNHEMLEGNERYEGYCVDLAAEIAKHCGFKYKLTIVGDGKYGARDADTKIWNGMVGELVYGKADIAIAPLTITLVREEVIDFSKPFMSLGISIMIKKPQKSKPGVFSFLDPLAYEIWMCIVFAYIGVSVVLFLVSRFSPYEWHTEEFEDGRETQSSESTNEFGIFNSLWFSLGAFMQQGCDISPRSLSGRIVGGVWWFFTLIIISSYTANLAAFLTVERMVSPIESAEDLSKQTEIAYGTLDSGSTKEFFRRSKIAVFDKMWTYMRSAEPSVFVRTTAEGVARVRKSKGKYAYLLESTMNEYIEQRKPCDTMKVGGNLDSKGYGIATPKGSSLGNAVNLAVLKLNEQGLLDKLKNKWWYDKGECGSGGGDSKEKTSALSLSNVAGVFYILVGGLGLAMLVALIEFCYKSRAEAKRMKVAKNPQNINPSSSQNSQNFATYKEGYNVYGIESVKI
Chain of Glutamate receptor ionotropic, kainate 3 (P42264 whole entry): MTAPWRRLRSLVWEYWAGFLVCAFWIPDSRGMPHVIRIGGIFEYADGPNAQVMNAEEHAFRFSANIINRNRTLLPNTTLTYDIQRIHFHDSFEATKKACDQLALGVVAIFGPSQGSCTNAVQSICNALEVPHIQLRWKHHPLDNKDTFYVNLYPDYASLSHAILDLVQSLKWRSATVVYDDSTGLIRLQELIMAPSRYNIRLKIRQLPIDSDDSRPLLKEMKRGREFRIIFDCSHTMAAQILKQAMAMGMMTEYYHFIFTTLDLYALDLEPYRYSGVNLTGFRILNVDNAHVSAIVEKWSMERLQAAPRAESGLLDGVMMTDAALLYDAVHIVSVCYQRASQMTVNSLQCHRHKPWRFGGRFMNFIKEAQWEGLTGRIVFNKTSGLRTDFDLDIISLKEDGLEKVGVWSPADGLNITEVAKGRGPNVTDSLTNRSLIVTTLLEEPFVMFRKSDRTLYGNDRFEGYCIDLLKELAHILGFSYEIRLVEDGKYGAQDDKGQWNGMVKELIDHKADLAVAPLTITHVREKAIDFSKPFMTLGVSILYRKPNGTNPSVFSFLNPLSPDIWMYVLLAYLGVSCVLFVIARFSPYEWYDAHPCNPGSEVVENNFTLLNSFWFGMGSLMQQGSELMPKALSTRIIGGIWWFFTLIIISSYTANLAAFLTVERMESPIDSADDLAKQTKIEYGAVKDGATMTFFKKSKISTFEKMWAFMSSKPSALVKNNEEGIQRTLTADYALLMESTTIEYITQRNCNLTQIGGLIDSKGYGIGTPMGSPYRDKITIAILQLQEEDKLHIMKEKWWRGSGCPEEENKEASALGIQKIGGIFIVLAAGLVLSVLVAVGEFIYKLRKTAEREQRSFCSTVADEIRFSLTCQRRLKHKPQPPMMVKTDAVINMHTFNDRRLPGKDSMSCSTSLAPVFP
Chain of Glutamate receptor ionotropic, kainate 2 (P42260 whole entry): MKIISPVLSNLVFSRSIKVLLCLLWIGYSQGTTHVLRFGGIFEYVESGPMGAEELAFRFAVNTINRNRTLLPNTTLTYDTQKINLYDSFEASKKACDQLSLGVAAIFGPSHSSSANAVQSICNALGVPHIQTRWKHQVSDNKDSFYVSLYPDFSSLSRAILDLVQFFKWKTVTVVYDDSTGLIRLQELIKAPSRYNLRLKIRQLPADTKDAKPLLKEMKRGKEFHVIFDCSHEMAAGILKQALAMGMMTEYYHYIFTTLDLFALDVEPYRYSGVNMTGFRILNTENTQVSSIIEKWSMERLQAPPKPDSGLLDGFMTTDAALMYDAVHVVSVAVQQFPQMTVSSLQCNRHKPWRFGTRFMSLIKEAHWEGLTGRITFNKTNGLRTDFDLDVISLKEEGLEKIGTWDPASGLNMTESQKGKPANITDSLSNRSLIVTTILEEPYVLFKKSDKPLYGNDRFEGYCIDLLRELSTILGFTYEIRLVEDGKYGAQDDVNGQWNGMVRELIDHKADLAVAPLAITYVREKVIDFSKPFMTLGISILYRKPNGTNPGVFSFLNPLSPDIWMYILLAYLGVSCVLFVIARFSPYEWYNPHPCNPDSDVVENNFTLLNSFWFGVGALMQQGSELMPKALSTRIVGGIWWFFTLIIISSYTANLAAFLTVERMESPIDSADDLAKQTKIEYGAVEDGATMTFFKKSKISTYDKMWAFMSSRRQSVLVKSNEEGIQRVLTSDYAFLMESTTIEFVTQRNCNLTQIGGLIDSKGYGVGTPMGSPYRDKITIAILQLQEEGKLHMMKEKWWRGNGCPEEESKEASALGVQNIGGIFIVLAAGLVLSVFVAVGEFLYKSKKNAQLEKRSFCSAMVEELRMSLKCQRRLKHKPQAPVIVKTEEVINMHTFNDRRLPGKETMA
T2 sequence (P19492 whole entry): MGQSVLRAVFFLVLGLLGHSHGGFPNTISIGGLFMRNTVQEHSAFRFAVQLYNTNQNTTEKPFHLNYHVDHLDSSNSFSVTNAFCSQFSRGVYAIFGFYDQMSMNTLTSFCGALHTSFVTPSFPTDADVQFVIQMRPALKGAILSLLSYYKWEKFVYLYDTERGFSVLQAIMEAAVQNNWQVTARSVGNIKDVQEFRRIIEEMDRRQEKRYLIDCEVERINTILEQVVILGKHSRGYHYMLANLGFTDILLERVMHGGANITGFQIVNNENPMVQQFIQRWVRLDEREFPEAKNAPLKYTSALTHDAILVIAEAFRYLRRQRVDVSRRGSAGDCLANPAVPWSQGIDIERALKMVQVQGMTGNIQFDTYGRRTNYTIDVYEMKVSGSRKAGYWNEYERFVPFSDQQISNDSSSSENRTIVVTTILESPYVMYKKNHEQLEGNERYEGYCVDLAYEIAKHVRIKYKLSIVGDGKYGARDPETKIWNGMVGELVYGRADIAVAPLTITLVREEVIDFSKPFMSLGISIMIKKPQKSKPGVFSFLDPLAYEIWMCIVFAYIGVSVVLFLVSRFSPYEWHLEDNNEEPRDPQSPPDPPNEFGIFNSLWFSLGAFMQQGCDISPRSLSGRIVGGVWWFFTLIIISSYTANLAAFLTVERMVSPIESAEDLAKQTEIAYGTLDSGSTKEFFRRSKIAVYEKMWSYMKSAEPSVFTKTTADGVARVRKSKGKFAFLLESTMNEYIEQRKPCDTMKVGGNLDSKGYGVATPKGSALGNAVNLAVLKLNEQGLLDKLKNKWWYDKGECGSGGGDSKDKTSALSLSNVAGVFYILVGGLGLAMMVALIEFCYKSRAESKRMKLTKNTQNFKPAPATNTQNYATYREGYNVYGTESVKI
Chain of Glutamate receptor 2 (Homo sapiens, UniProt P42262) (P42262 whole entry): as the sequence (P19491 whole entry) above, with T191M, A291T, G764R, P852A counted along it

Structure (SMILES)	EC50 (Glutamate receptor 2 [1]) [µM]	Ki (Glutamate receptor 3 [2]) [µM]	Ki [3] [µM]	Ki (Glutamate receptor 1 [4]) [µM]	Ki [5] [µM]	IC50 [6] [µM]	IC50 [7] [µM]	Ki (Glutamate receptor 4 [8]) [µM]	Ki (Glutamate NMDA receptor) [µM]	Ki [9] [µM]	EC50 (Glutamate receptor 4 [10]) [µM]	EC50 (Glutamate receptor 1 [11]) [µM]	Ki (Glutamate receptor 2 [12]) [µM]	EC50 (Glutamate receptor 3 [13]) [µM]	Ki (Glutamate receptor 2 [14]) [µM]
O=C(O)[C@H]1Cc2c(O)noc2CN1	22.3	0.84	> 100	0.36	10.1	0.47	> 100	0.64	> 100						
O=C(O)C1NCCc2c1o[nH]c2=O (racemic)	34.6	4.52	> 100	0.18	4.48	0.37	> 100	13.5	> 100	29.8	> 1000	82.8	0.108	637	
O=C(O)C1Cc2c(O)noc2CN1 (racemic)										54			0.494		
NC(Cc1onc(O)c1Cl)C(=O)O (racemic)		27.5	> 100	0.13	6.8	0.22	> 100	11.9	18	90.5		4.7			0.37
Cc1onc(O)c1C[C@H](N)C(=O)O [(S)-AMPA]			> 1000							42.7					
N[C@H](C(=O)O)c1cc(O)no1 [IBOTENIC ACID]		> 100	3.23	> 100	2.43	> 100	22	> 100		1.74					> 100
